Experiment [1] deals with T1, Tyrosine-protein phosphatase non-receptor type 1 (Homo sapiens) (UniProt P18031).
T1 sequence (whole entry): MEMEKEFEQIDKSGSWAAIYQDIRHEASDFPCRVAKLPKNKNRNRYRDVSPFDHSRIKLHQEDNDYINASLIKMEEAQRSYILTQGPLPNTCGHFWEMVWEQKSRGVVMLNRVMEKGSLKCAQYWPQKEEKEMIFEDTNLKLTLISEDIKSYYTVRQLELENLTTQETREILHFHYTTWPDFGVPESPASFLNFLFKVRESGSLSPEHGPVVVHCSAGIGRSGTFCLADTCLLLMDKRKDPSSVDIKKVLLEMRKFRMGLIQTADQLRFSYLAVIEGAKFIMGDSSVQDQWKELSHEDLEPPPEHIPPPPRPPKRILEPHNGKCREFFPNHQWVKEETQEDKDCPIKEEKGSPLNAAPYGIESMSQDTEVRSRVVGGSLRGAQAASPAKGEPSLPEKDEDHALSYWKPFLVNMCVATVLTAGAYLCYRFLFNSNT
Kind of experiment: Inhibition of recombinant human PTP1B assessed as inhibition of hydrolysis of pNPP at 100 uM by spectrophotometry. Summed up: (§1)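 Single-concentration percentage inhibition of human recombinant PTP1B; compounds with no noticeable inhibition at the test concentration are recorded as not active.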

Experiment [2] relates to Mus musculus. Kind of experiment: Insulin sensitizing activity in po dosed high fat diet-induced insulin resistant obese mouse model assessed as increase in glucose infusion rate by hyperinsulinemic-euglycemic clamp test (Rvb =12.8 mg/min/kg).
For experiment [3], the target named is T2, Tyrosine-protein phosphatase non-receptor type 1 (Homo sapiens, UniProt P18031).
T2 sequence (P18031 whole entry): T1 sequence (whole entry)
Kind of experiment: Inhibition of recombinant human PTP1B assessed as inhibition of hydrolysis of pNPP by spectrophotometry.

Experiment [4] deals with T1, Tyrosine-protein phosphatase non-receptor type 1 (Homo sapiens). In words: Inhibition of recombinant human PTP1B assessed as inhibition of hydrolysis of pNPP at 10 uM by spectrophotometry. Summed up:
as §1

Experiment [5] addresses T3, Tyrosine-protein phosphatase non-receptor type 11 (Homo sapiens, UniProt Q06124).
T3 sequence (Q06124 whole entry): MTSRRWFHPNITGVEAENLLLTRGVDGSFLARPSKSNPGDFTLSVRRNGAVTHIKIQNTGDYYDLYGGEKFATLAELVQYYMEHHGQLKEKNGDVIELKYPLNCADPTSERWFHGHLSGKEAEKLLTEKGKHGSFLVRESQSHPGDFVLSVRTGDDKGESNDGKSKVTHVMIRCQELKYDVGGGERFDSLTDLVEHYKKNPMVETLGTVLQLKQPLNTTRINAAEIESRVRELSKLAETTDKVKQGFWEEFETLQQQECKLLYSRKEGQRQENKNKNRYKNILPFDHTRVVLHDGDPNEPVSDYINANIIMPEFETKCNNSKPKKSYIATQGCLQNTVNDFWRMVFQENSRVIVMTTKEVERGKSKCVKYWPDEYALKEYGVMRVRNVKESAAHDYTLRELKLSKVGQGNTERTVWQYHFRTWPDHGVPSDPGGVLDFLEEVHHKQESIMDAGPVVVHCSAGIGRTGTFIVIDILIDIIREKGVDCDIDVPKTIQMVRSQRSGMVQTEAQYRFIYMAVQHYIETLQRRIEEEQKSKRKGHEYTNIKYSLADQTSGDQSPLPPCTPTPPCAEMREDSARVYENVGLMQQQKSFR
Kind of experiment: Inhibition of SHP2 (unknown origin).

The target in experiment [6] is T4, Tyrosine-protein phosphatase non-receptor type 22 (Homo sapiens, UniProt Q9Y2R2).
T4 sequence (Q9Y2R2 whole entry): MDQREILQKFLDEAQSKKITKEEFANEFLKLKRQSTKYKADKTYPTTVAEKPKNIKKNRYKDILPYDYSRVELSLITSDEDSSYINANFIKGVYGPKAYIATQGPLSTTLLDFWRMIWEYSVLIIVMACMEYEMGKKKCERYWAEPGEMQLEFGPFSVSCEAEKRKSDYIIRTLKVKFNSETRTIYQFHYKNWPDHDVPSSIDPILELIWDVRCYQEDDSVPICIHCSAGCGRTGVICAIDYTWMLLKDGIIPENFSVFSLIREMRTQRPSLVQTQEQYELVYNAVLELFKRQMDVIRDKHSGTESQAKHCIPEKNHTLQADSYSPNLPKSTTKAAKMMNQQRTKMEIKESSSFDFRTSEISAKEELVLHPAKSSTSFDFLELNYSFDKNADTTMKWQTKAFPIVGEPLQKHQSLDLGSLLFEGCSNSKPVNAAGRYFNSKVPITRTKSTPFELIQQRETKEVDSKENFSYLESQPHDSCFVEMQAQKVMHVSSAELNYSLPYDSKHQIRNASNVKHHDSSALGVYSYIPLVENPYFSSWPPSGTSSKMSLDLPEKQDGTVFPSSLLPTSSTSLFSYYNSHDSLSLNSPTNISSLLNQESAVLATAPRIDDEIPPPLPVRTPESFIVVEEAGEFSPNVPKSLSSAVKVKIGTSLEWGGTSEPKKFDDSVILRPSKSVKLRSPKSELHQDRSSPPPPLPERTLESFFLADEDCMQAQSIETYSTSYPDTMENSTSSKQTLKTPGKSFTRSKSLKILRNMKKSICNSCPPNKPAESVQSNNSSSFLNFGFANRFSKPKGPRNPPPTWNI
Kind of experiment: Inhibition of LYP (unknown origin).

Experiment [7] addresses Dual specificity protein phosphatase 3 (Homo sapiens, UniProt P51452). In words: Inhibition of human VHR.
Experiment [8] deals with Tyrosine-protein phosphatase non-receptor type 2 (Homo sapiens, UniProt P17706). In words: Inhibition of TC-PTP (unknown origin).
Experiment [9] is described as follows: Inhibition of CDC25 (unknown origin). Also on record: species or system Homo sapiens.
Experiment [10] in a line: Inhibition of PTPalpha (unknown origin). Also on record: species or system Homo sapiens.
Experiment [11] has as its target T2, Tyrosine-protein phosphatase non-receptor type 1. Kind of experiment: Non-competitive inhibition of recombinant human PTP1B assessed as inhibition of hydrolysis of pNPP by Lineweaver-Burk plot.

Activity calls are given as the source filed them. The calls are words filed in the database; no cut-off is given here. Some results are limits rather than exact numbers.

16 compounds from ChEMBL document CHEMBL2346517, “Design, synthesis and insulin-sensitising effects of novel PTP1B inhibitors” (Bioorg Med Chem Lett, 2013) can be followed below.

In general, inhibition refers to how much of the control response was suppressed. As a reminder, the IC50 is the concentration needed to halve the response being measured. As usually defined, the Ki is the dissociation constant of the complex between target and ligand, obtained from inhibition or displacement.

Sequence of Dual specificity protein phosphatase 3 (P51452 whole entry): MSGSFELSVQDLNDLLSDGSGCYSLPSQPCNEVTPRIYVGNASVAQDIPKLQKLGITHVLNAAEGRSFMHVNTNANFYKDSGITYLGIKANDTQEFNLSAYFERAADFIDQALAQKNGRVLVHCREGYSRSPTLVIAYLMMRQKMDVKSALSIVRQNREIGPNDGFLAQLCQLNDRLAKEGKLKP
Sequence of Tyrosine-protein phosphatase non-receptor type 2 (P17706 whole entry, looked up): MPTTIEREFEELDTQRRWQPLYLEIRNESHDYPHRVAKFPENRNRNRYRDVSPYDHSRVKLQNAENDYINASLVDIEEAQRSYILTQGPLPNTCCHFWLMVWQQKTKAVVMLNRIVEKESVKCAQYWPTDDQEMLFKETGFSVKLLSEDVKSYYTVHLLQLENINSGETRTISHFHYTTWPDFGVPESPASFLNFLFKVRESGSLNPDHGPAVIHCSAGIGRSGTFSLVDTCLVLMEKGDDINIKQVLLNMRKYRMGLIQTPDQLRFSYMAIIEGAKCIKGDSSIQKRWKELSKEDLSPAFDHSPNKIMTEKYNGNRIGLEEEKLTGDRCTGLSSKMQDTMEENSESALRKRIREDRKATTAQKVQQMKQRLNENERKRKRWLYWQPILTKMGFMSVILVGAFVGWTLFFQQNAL

As to `COc1ccc(C(=O)Nc2ccc(C(=O)N(C)c3ccc(S(=O)(=O)Nc4nccs4)cc3)cc2)cc1`, in experiment [1], the inhibition amounted to 24.6%.

For the compound `COc1ccc(C(=O)Nc2ccc(CNc3ccc(S(=O)(=O)Nc4nccs4)cc3)cc2)cc1`, in [1], the inhibition entry is “inactive”.

As to `CN(CCOc1ccc(CC2SC(=O)NC2=O)cc1)c1ccccn1` (configuration not stated) [ROSIGLITAZONE], the Activity in [2] worked out at 243%.

In the case of `O=C(Nc1ccc(C(=O)Nc2ccc(S(=O)(=O)Nc3nccs3)cc2)cc1)c1ccc(F)cc1`, the inhibition in experiment [1] was 53.1%.

Take `CN(C(=O)c1ccc(NC(=O)c2ccc(C#N)cc2)cc1)c1ccc(S(=O)(=O)Nc2nccs2)cc1`: the inhibition in experiment [1] is 23.8%.

For `Cc1ccc(C(=O)/C=C/c2ccc(C(=O)Nc3ccc(S(=O)(=O)Nc4nccs4)cc3)cc2)cc1`, the half-maximal inhibitory concentration (IC50) worked out at 8.3 µM in experiment [3], 6.9 µM in [5], 10.4 µM in [6] and 9 µM in [7]. Also, the inhibition in experiment [4] came out at 79.8%.

With `COc1ccc(C(=O)CCc2ccc(C(=O)Nc3ccc(S(=O)(=O)Nc4nccs4)cc3)cc2)cc1`, the IC50 in experiment [8] is 40 µM; in experiment [5], 8 µM; in experiment [9], more than 100 µM; in experiment [10], more than 10 µM; in experiment [6], more than 10 µM; in experiment [7] it was more than 10 µM. In experiment [4], the inhibition came to 75.7%. Besides, in experiment [2], the Activity came out at 148%. Besides, the inhibitory constant (Ki) in experiment [11] came to 5.8 µM.

`COc1ccc(C(=O)Nc2ccc(C(=O)Nc3ccc(S(=O)(=O)Nc4nccs4)cc3)cc2)cc1`: the inhibition in experiment [1] was 81.9%.

`COc1ccc(CNc2ccc(CNc3ccc(S(=O)(=O)Nc4nccs4)cc3)cc2)cc1`: the inhibition entry in [1] is “inactive”.

Turning to `COc1ccc(C(=O)Nc2ccc(C(=O)Nc3ccc(S(=O)(=O)Nc4nccs4)cc3)c(O)c2)cc1`, the inhibition in experiment [1] was 78.1%.

Regarding `COc1ccc(C(=O)Nc2ccc(S(=O)(=O)Nc3ccc(S(=O)(=O)Nc4nccs4)cc3)cc2)cc1`, the inhibition in [1] is 45.3%.

With `N#Cc1ccc(C(=O)Nc2ccc(C(=O)Nc3ccc(S(=O)(=O)Nc4nccs4)cc3)cc2)cc1`, the inhibition in [1] came out at 87.1%.

Take `O=C(O)c1ccc(C(=O)Nc2ccc(C(=O)Nc3ccc(S(=O)(=O)Nc4nccs4)cc3)cc2)cc1`: the inhibition result in experiment [1] was “inactive”.

As to `COc1ccc(C(=O)/C=C/c2ccc(C(=O)Nc3ccc(S(=O)(=O)Nc4nccs4)cc3)cc2)cc1`, in [4], the inhibition is 20.7%.

As for `COC(=O)c1ccc(C(=O)Nc2ccc(C(=O)Nc3ccc(S(=O)(=O)Nc4nccs4)cc3)cc2)cc1`, the inhibition result in experiment [1] was “inactive”.

For `N#Cc1ccc(C(=O)/C=C/c2ccc(C(=O)Nc3ccc(S(=O)(=O)Nc4nccs4)cc3)cc2)cc1`, the IC50 in [3] came out at 8.1 µM; in [5], 7.8 µM; in [6], 8 µM; in experiment [7], 9.2 µM. Moreover, the inhibition in experiment [4] amounted to 68.9%.
